Compound activity: PubChem BioAssay, Broad Institute
Only some compounds are listed: those with a hit (about 2% of all), similar ones and a draw of the others.
CaV13 ICDI inh: Disruptors of the CACNA1D IQ motif to Ca2+-dependent inactivation inhibitor domain association, primary screening, Förster resonance energy transfer in intact living …; HEK cells, CFP/YFP FRET ICDI-IQ, plate reader, 10 min; percent FRET-ratio fall versus neutral wells; inhibition, % at 12.3 µM; actives 0.098% (n = 340,000); AID 743397;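 active means mean replicate inhibition of at least 30% and at least 1% of replicates passing that level; inconclusive means only one of the two criteria is met; inactive means neither criterion is met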;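 further: 0% = median of the neutral control wells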
Xi reactivation: activators of inactive X chromosome reactivation, primary screen, imaging, XiGFP fibroblasts, GFP high-content imaging, set 2 | activation, % at 7.58 µM | XiGFP mouse fibroblasts, % GFP-positive cells imaging, 3 d; cells co-treated with 5-aza-dC sensitizer; scaled so ellipticine positive control = 100% | actives 0.055% (n = 360,000) | AID 743238, 2013;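 active means mean normalized replicate activation at least 10% and every replicate at or above 10%; inconclusive means only one of the two criteria met; inactive means mean below 10% and not all replicates reach 10%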;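 further: 0% = median of on-plate neutral control wells and 100% = ellipticine 6 µM median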
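material = 68-5-11 XiGFP fibroblast line | medium = DMEM plus 5-aza-dC sensitizer | schedule = 3 days compound exposure | benchmarks = positive control ellipticine, 6 µM final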
CASP6 VEID inh: human caspase-6 inhibitors, primary screen, biochemical, VEID-R110 fluorescence, single point, set 2; P55212; purified caspase-6, Z-VEID-R110 cleavage fluorescence; inhibition, % at 12.5 µM; actives 0.53% (n = 350,000);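 active means mean inhibition across replicates at least about 35%, with every replicate also reaching that limit, limit read from the data; inconclusive means only one of the two criteria met; inactive means neither criterion met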;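 further: 0% = median of neutral control wells and 100% = no fluorescence left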
Target sequence (P55212 24-179 limits assumed): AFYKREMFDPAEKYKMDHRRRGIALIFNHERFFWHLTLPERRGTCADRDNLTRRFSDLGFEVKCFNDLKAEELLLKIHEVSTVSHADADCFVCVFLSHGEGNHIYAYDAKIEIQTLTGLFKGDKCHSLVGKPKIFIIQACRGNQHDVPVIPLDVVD
Target sequence (P55212 194-293 limits assumed): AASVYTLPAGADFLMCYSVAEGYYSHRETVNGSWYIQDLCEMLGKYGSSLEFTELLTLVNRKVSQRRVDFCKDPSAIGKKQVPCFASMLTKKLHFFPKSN
FN deposition inh: inhibitors of fibronectin matrix deposition, primary screen, AH1F cells, Alexa488-fibronectin fluorescence, plate reader; inhibition, % at 12.6 µM; actives 0.086% (n = 350,000); AH1F fibroblasts, overnight;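 active means mean inhibition across replicates of 30% or more, regardless of how many single replicates reach that level; inconclusive means mean under 30% yet at least half of replicates reach 30%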;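 further: positive control wells lacked labelled fibronectin entirely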
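Measured by – fluorescence 485/525 nm · System – AH1F fibroblast monolayer, labelled fibronectin deposition · Amount – 10000 cells per well · Buffer or medium – serum-reduced DMEM (2% serum) · Doses – single dose, pinned · Also added – fluorescent fibronectin at 24 nM final · Schedule – 1 h cell attachment, overnight exposure to compound and label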
DENV2 CPE rescue: inhibitors of DENV2 cytopathic effect, primary screen, cell-based, plate reader, single concentration | CPE inhibition, % at 9.99 µM | actives 1.7% (n = 350,000) | DENV2-infected cells, cytopathic effect rescue; in the data active means CPE inhibition above about 20%, passing the limit was not always enough; inconclusive means no clear call, values can overlap the other calls; tested in BHK-21 cells;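 further: 0% = median of neutral control wells and 100% = median of positive control wells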
* = called active by the depositor; ? = inconclusive; / = no result given; + = active, no number.

SMILES	CaV13 ICDI inh	Xi reactivation	CASP6 VEID inh	FN deposition inh	DENV2 CPE rescue
O=C1[C@@H](Oc2ccccc2)[C@@H](c2ccccc2)N1c1cccnc1	-3.2	-0.1	-1.7	-2.9	-3.1
C[C@H](CO)N1C[C@H](C)[C@@H](CN(C)C(=O)Nc2ccc(F)cc2)Oc2c(NS(=O)(=O)c3cccs3)cccc2C1=O	/	0.0	1.9	9.7	13.8
C[C@H]1CN([C@@H](C)CO)C(=O)c2cccc(NC(=O)CCCCCC(=O)Nc3ccccc3N)c2O[C@@H]1CN(C)S(C)(=O)=O	/	-0.1	-0.8	/	-7.1
N#Cc1c(-c2ccco2)nc(SCC(=O)Nc2cccc(Cl)c2)[nH]c1=O	-8.4	/	/	/	/
Cc1ccccc1S(=O)(=O)N1CC(=O)N2[C@H](CO)[C@@H](c3ccc(C#CCN(C)C)cc3)[C@H]2C1	/	0.0	15.1	/	42.7*
CO[C@@H]1CN(C)C(=O)c2cc(NC(=O)C3CC3)ccc2OC[C@H](C)N(Cc2ccccc2)C[C@@H]1C	/	0.2	-0.3	6.7	0.9
CCc1cnc(N2[C@H](CO)[C@@H](c3ccccc3-c3ccccc3C)[C@@H]2C#N)s1	/	0.0	/	-0.8	/
Cc1ccc(NC(=O)c2cc([N+](=O)[O-])ccc2N2CCOCC2)cc1S(=O)(=O)N1CCOCC1	-5.6	0.2	3.7	-6.3	1.9
C#CCOc1ccc(C2C(C#N)=C(N)Oc3cc(O)ccc32)cc1 (stereo not drawn)	+	0.0	2.3	4.6	1.9
CO[C@H]1CN(C)C(=O)c2cc(NC(=O)c3ccc(-c4ccccc4)cc3)ccc2OC[C@H](C)NC[C@@H]1C	/	-0.4	-2.4	7.4	22.8*
COc1cccc(C(=O)Oc2cc(C)[nH]c(=O)c2[N+](=O)[O-])c1OC	-6.7	0.4	-2.5	-0.5	100.6*
CCc1ccc(OCc2nnc(SCC(=O)NC3CCCCC3)o2)cc1	-2.7	0.0	1.8	12.5	-5.7
N#Cc1cccc(NC(=O)CSc2sc3c(O)cc(=O)[nH]c3c2C#N)c1	-4.0	0.0	34.7	-0.9	6.4
C[C@H](CO)N1C[C@H](C)[C@H](CN(C)C(=O)CCCN(C)C)OCCCC[C@H](C)Oc2ccc(NS(=O)(=O)c3ccc(Cl)cc3)cc2C1=O	/	-0.2	0.3	-3.3	40.8*
CCOc1ccc(-c2n[nH]c(=S)n2Cc2ccccc2)cc1	-4.3	0.3	37.2*	-3.9	-1.9
O=C(C[C@H]1CC[C@@H]2[C@H](COC[C@H](O)CN2C(=O)C2CCCC2)O1)NCc1ccncc1	/	0.1	0.0	9.7	30.3*
O=C(CN1C(=O)NC(c2ccccc2)(c2ccccc2)C1=O)Nc1ccc(N2CCOCC2)cc1	-4.9	0.0	1.2	-1.1	4.3
COCCN(C(=O)c1ccc2c(c1)C(=O)N(c1ccccc1Cl)C2=O)c1c(N)n(CC(C)C)c(=O)[nH]c1=O	-7.1	141.9*	-1.7	6.9	-6.7
C[C@H]1CN([C@@H](C)CO)C(=O)c2cc(-c3ccccc3)cnc2O[C@@H]1CN(C)C(=O)c1cccc(F)c1	/	0.1	/	37.7*	/
C[C@@H]1CCCCO[C@@H](CN(C)Cc2ccc(C(F)(F)F)cc2)[C@H](C)CN([C@H](C)CO)C(=O)c2cc(NS(=O)(=O)c3ccccc3)ccc2O1	/	0.1	-0.4	-5.3	0.9
C=CCC1NS(=O)(=O)OC(COC)C1C (stereo not drawn)	-4.2	0.0	-1.6	-7.5	46.1*
Cc1noc(C)c1NC(=O)N(C)C[C@@H]1OCCCC[C@@H](C)Oc2ccc(NC(=O)C3CCCCC3)cc2C(=O)N([C@H](C)CO)C[C@H]1C	/	0.0	6.8	/	-4.5
O=C(C[C@@H]1CC[C@@H]2[C@H](COC[C@H](O)CN2C(=O)c2cccnc2)O1)NCc1ccccc1	/	0.1	-0.4	-3.8	?
C/C=C/c1ccc([C@@H]2[C@H]3CN(C(=O)c4ccncc4)CC(=O)N3[C@H]2CO)cc1	/	0.0	3.2	0.0	0.7
Cc1noc(C)c1NC(=O)Nc1ccc2c(c1)CC(=O)N([C@@H](C)CO)C[C@H](C)[C@@H](CN(C)C(=O)Nc1ccccc1)O2	/	1.1	1.3	/	83.0*
